These results are taken from ChEMBL document CHEMBL1156509, “Survival in the presence of antifungals: genome-wide expression profiling of Aspergillus niger in response to sublethal concentrations of caspofungin and fenpropimorph” (2007).

Experiment [1] concerns Aspergillus niger. Kind of experiment: Induction of GFP tagged PagsA expression in Aspergillus niger JvD1.1 at 104.2 ug/mL by fluorescence microscopy. It counts as functional, organism-based. An outline of the steps:
(§1)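 agsA promoter-GFP reporters, cytoplasmic (JvD1.1) or nuclear H2B-targeted (RD6.47). Germlings pre-grown 6 h at 37 °C in 2× CM, exposed 3 h at 30 °C to seven 2-fold dilutions. GFP levels were scored by fluorescence microscopy as 0 (basal), 1 (intermediate) or 2 (high). Controls: gpdA-H2B-GFP strain MA26.1 (positive), N402 (negative).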

Experiment [2] deals with Aspergillus niger. Kind of experiment: Antifungal activity against Aspergillus niger JvD1.1 at 104.2 ug/mL by microtiter plate. Format: functional, organism-based. An outline of the steps: (§2)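 Reporter conidia (2×10^4 per well) were pre-grown 6 h at 37 °C in 2× CM in glass-bottom plates. An equal volume of a 2-fold dilution series (seven concentrations) was added, then 3 h at 30 °C. Medium was discarded and adherent germlings imaged. Growth inhibition was scored 0/1/2 from hyphal length.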

In experiment [3] the test system is Aspergillus niger. The experiment can be described thus: Antifungal activity against Aspergillus niger RD6.47 at 104.2 ug/mL by microtiter plate. Format: functional, organism-based. In outline: as §2
Experiment [4] relates to Aspergillus niger. Kind of experiment: Induction of GFP tagged PagsA-H2B expression in Aspergillus niger RD6.47 at 104.2 ug/mL by fluorescence microscopy. It counts as functional, organism-based. In outline: as §1
Experiment [5] relates to Aspergillus niger. Kind of experiment: Effect on morphological changes in Aspergillus niger N402 germlings assessed as tip swelling at 0.9 ug/mL after 5 hrs. It counts as functional, organism-based.
For experiment [6], the system named is Aspergillus niger. Kind of experiment: Effect on morphological changes in Aspergillus niger N402 germlings assessed as germ tube elongation and branching at 5 ug/mL after 5 hrs. Format: functional, organism-based. An outline of the steps: (§3)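 Compound or water control was added, then 1 h more at 37 °C. Adherent germlings were scored by microscopy, at least 50 per sample, as branched or unbranched. Branching index = branched/total germlings.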

In experiment [7] the test system is Aspergillus niger. Kind of experiment: Effect on morphological changes in Aspergillus niger N402 germlings assessed as tip swelling at 5 ng/mL after 5 hrs. Format: functional, organism-based.
Experiment [8] has as its system Aspergillus niger. Kind of experiment: Induction of crhD gene expression in Aspergillus niger by microarray analysis relative to control. Format: functional. In outline:
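A. niger N402 conidia (5×10^9) grown in 5 L fermentation medium in a bioreactor at 37 °C, pH 3, 250 rpm. Drug in distilled H2O or H2O alone added at 5 h; mycelium harvested by filtration 1 h later and frozen in liquid nitrogen. cRNA hybridized to Affymetrix A. niger GeneChips, two independent bioreactor runs per condition; normalized, ≥1.5-fold change at p 0.05 cutoff.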

In experiment [9] the test system is Aspergillus niger. The experiment can be described thus: Effect on increase sub apical branching in Aspergillus niger N402 germlings assessed as branching index at 5 ug/mL after 5 hrs. Format: functional. In outline: as §3
The subject of experiment [10] is Aspergillus niger. Kind of experiment: Effect on morphological changes in Aspergillus niger N402 germlings assessed as germ tube elongation and branching at 0.9 ug/mL after 5 hrs. It counts as functional, organism-based. In outline:
as §3

Experiment [11] concerns Aspergillus niger. Kind of experiment: Effect on morphological changes in Aspergillus niger N402 germlings assessed as tip swelling at 5 ug/mL after 5 hrs. It counts as functional, organism-based.
Experiment [12] relates to Aspergillus niger. The experiment can be described thus: Effect on morphological changes in Aspergillus niger N402 germlings assessed as increase in germ tube. Format: functional, organism-based. An outline of the steps:
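Bioreactor: 5×10^9 N402 conidia in 5 l fermentation medium, pH 3 controlled, 37 °C, 250 rpm. Compound in water (or water alone) added at 5 h, then 1 h further cultivation. At least 200 germlings per run were counted for germ tubes per germling and subapical branches. Mean ± S.D. from two independent runs.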

Experiment [13] deals with Aspergillus niger. The experiment can be described thus: Effect on morphological changes in Aspergillus niger N402 germlings assessed as branching index at 50 ug/mL. It counts as functional.
Experiment [14] deals with Aspergillus niger. The experiment can be described thus: Induction of agsA expression in Aspergillus niger N402 germlings. Format: functional, organism-based. An outline of the steps:
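RNA from 1 h-treated N402 bioreactor germlings (5 h pre-growth, FM pH 3, 37 °C) was hybridised to A. niger Affymetrix arrays, biological duplicate. Data were normalised; differential expression was taken as at least 1.5-fold change with p cutoff 0.05. Northern blots on the same RNA were used for validation.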

Experiment [15] has as its system Aspergillus niger. Kind of experiment: Effect on morphological changes in Aspergillus niger N402 germlings assessed as germ tube elongation and branching at 5 ng/mL after 5 hrs. It counts as functional, organism-based. In outline:
as §3

Active and inactive are the calls of the source.

Consider `C[C@@H]1C[C@@H]([C@H](O)CC2CC(=O)NC(=O)C2)C(=O)[C@@H](C)C1`, for which the outcome in the experiment with Aspergillus niger [1] and in the experiment on Aspergillus niger [4] was inactive. In addition, the outcome in the experiment with Aspergillus niger [2] and with Aspergillus niger [3] was Active.
Take `CCCCCCC(=O)CCCCCC/C=C/C[C@@H](O)[C@H](O)[C@@](N)(CO)C(=O)O`: the outcome in the experiment on Aspergillus niger [1], in the experiment on Aspergillus niger [2], in the experiment with Aspergillus niger [3] and in the experiment with Aspergillus niger [4] was inactive.
For the molecule `CC(Cc1ccc(C(C)(C)C)cc1)CN1C[C@@H](C)O[C@@H](C)C1` (stereo partly specified) [FENPROPIMORPH], the outcome in the experiment on Aspergillus niger [5], in the experiment on Aspergillus niger [1], in the experiment with Aspergillus niger [6], with Aspergillus niger [7], in the experiment with Aspergillus niger [2] and with Aspergillus niger [3] was Active. Moreover, the outcome in the experiment with Aspergillus niger [10], in the experiment with Aspergillus niger [11], in the experiment with Aspergillus niger [4], in the experiment on Aspergillus niger [12], with Aspergillus niger [14] and in the experiment with Aspergillus niger [15] was Active. In addition, the “fold change (FC)” value in the experiment with Aspergillus niger [8] is 1.51. In addition, the Activity in the experiment on Aspergillus niger [9] was determined as 33%; with Aspergillus niger [13] it was 30.5%.
As to `Fc1ccc([C@]2(Cn3cncn3)O[C@H]2c2ccccc2Cl)cc1`, the result with Aspergillus niger [1], in the experiment on Aspergillus niger [2], in the experiment with Aspergillus niger [3] and with Aspergillus niger [4] was inactive.
On to `CCCN(CC)CC1COC2(CCC(C(C)(C)C)CC2)O1` (stereo unspecified), for which the result in the experiment on Aspergillus niger [1], in the experiment on Aspergillus niger [2], in the experiment with Aspergillus niger [3] and in the experiment on Aspergillus niger [4] was Active.
